Results as given in ChEMBL document CHEMBL2150901, “Synthesis and biological activity of tricyclic cycloalkylimidazo-, pyrimido- and diazepinopurinediones” (Eur J Med Chem, 2011).
Active and inactive are the calls of the source. The rule behind the calls is not given here.

Key:
Mus musculus [1] = test: Anticonvulsant activity in F1 albino mouse assessed as protection against maximal electroshock-induced seizures at 300 mg/kg, ip after 0.25 hrs; assay type: functional, organism-based; parameters: dose 300 mg/kg
In short: (§1)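 Male albino F-1 mice (18–25 g), groups of 1–5 (rotorod 2–8). Compound given ip as a suspension in 0.5% methylcellulose at 30, 100 and 300 mg/kg. Seizures by maximal electroshock or subcutaneous pentylenetetrazole; neurotoxicity by rotorod. Read at 0.5 and 4 h, with some at 0.25, 1 and 2 h. Value is the minimum active dose, with protected (or toxic)/tested animals.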

Mus musculus [2] = test: Anticonvulsant activity in F1 albino mouse assessed as protection against maximal electroshock-induced seizures at 300 mg/kg, ip after 0.5 hrs; assay type: functional, organism-based; parameters: dose 300 mg/kg; in short: as §1
Mus musculus [3] = test: Anticonvulsant activity in F1 albino mouse assessed as protection against maximal electroshock-induced seizures at 300 mg/kg, ip after 1 hr; assay type: functional, organism-based; parameters: dose 300 mg/kg; in short: as §1
Mus musculus [4] = test: Anticonvulsant activity in F1 albino mouse assessed as protection against maximal electroshock-induced seizures at 300 mg/kg, ip after 4 hrs; assay type: functional, organism-based; parameters: dose 300 mg/kg; in short: as §1
Mus musculus [5] = test: Anticonvulsant activity in F1 albino mouse assessed as protection against subcutaneous pentylenetetrazole-induced seizures at 100 mg/kg, ip after 0.25 hrs; assay type: functional, organism-based; parameters: dose 100 mg/kg; in short: as §1
Mus musculus [6] = test: Anticonvulsant activity in F1 albino mouse assessed as protection against subcutaneous pentylenetetrazole-induced seizures at 300 mg/kg, ip after 0.5 hrs; assay type: functional, organism-based; parameters: dose 300 mg/kg; in short: as §1
Mus musculus [7] = test: Anticonvulsant activity in F1 albino mouse assessed as protection against subcutaneous pentylenetetrazole-induced seizures at 100 mg/kg, ip after 1 hr; assay type: functional, organism-based; parameters: dose 100 mg/kg; in short: as §1
Mus musculus [8] = test: Anticonvulsant activity in F1 albino mouse assessed as protection against subcutaneous pentylenetetrazole-induced seizures at 300 mg/kg, ip after 4 hrs; assay type: functional, organism-based; parameters: dose 300 mg/kg; in short: as §1
Mus musculus [9] = test: Neurotoxicity in F1 albino mouse assessed as minimal motor impairment at 300 mg/kg, ip after 0.25 hrs by rotorod test; assay type: toxicity, organism-based; parameters: dose 300 mg/kg, route intraperitoneal; conditions: in vivo; in short: as §1
Mus musculus [10] = test: Neurotoxicity in F1 albino mouse assessed as minimal motor impairment at 300 mg/kg, ip after 0.5 hrs by rotorod test; assay type: toxicity, organism-based; parameters: dose 300 mg/kg, route intraperitoneal; conditions: in vivo; in short: as §1
Mus musculus [11] = test: Neurotoxicity in F1 albino mouse assessed as minimal motor impairment at 300 mg/kg, ip after 1 hr by rotorod test; assay type: toxicity, organism-based; parameters: dose 300 mg/kg, route intraperitoneal; conditions: in vivo; in short: as §1
Mus musculus [12] = test: Neurotoxicity in F1 albino mouse assessed as minimal motor impairment at 300 mg/kg, ip after 4 hrs by rotorod test; assay type: toxicity, organism-based; parameters: dose 300 mg/kg, route intraperitoneal; conditions: in vivo; in short: as §1
Rattus norvegicus [13] = test: Anticonvulsant activity in Sprague-Dawley albino rat assessed as protection against maximal electroshock-induced seizures at 30 mg/kg, po after 0.5 hrs; assay type: functional, organism-based; parameters: dose 30 mg/kg
In short: (§2)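 Male Sprague-Dawley albino rats (100–150 g), groups of 4. Oral suspension in 0.5% methylcellulose/water. Protection assessed by maximal electroshock or subcutaneous pentylenetetrazole; motor impairment by rotorod. Time points 0.25–4 h. Value is protected (or toxic)/tested animals.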

Rattus norvegicus [14] = test: Anticonvulsant activity in Sprague-Dawley albino rat assessed as protection against maximal electroshock-induced seizures at 30 mg/kg, po after 1 hr; assay type: functional, organism-based; parameters: dose 30 mg/kg; in short: as §2
Rattus norvegicus [15] = test: Anticonvulsant activity in Sprague-Dawley albino rat assessed as protection against maximal electroshock-induced seizures at 30 mg/kg, po after 2 hrs; assay type: functional, organism-based; parameters: dose 30 mg/kg; in short: as §2
Rattus norvegicus [16] = test: Anticonvulsant activity in Sprague-Dawley albino rat assessed as protection against maximal electroshock-induced seizures at 30 mg/kg, po after 4 hrs; assay type: functional, organism-based; parameters: dose 30 mg/kg; in short: as §2
Rattus norvegicus [17] = test: Anticonvulsant activity in Sprague-Dawley albino rat assessed as protection against subcutaneous pentylenetetrazole-induced seizures at 50 mg/kg, po after 0.25 hrs; assay type: functional, organism-based; parameters: dose 50 mg/kg; in short: as §2
Rattus norvegicus [18] = test: Anticonvulsant activity in Sprague-Dawley albino rat assessed as protection against subcutaneous pentylenetetrazole-induced seizures at 50 mg/kg, po after 2 hrs; assay type: functional, organism-based; parameters: dose 50 mg/kg; in short: as §2
Rattus norvegicus [19] = test: Neurotoxicity in Sprague-Dawley albino rat assessed as minimal motor impairment at 30 mg/kg, po after 0.25 hrs by rotorod test; assay type: toxicity, organism-based; parameters: dose 30 mg/kg, route oral; conditions: in vivo; in short: as §2
Rattus norvegicus [20] = test: Neurotoxicity in Sprague-Dawley albino rat assessed as minimal motor impairment at 30 mg/kg, po after 0.5 hrs by rotorod test; assay type: toxicity, organism-based; parameters: dose 30 mg/kg, route oral; conditions: in vivo; in short: as §2
Rattus norvegicus [21] = test: Neurotoxicity in Sprague-Dawley albino rat assessed as minimal motor impairment at 30 mg/kg, po after 1 hr by rotorod test; assay type: toxicity, organism-based; parameters: dose 30 mg/kg, route oral; conditions: in vivo; in short: as §2
Rattus norvegicus [22] = test: Neurotoxicity in Sprague-Dawley albino rat assessed as minimal motor impairment at 30 mg/kg, po after 4 hrs by rotorod test; assay type: toxicity, organism-based; parameters: dose 30 mg/kg, route oral; conditions: in vivo
In short: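 Male Sprague-Dawley albino rats (100–150 g), groups of 4, dosed orally with a suspension in 0.5% methylcellulose/water. Neurotoxicity was scored as minimal motor impairment on the rotorod at 0.25, 0.5, 1 and 4 h. Results are reported as animals showing toxicity per animals tested.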

Rattus norvegicus [23] = test: Toxicity in Sprague-Dawley albino rat assessed as mortality following continuous seizures at 50 mg/kg, po after 0.25 hrs; assay type: organism-based; parameters: dose 50 mg/kg, route oral; conditions: in vivo
In short: (§3)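 Male Sprague-Dawley albino rats (100–150 g), in groups of 4, were given an oral suspension in 0.5% methylcellulose/water. The event recorded was death following continuous seizures, given as animals affected per animals tested.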

Rattus norvegicus [24] = test: Toxicity in Sprague-Dawley albino rat assessed as mortality following continuous seizures at 50 mg/kg, po after 0.5 hrs; assay type: organism-based; parameters: dose 50 mg/kg, route oral; conditions: in vivo; in short: as §3
Rattus norvegicus [25] = test: Toxicity in Sprague-Dawley albino rat assessed as mortality following continuous seizures at 50 mg/kg, po after 1 hr; assay type: organism-based; parameters: dose 50 mg/kg, route oral; conditions: in vivo; in short: as §3
Rattus norvegicus [26] = test: Toxicity in Sprague-Dawley albino rat assessed as mortality following continuous seizures at 50 mg/kg, po after 4 hrs; assay type: organism-based; parameters: dose 50 mg/kg, route oral; conditions: in vivo; in short: as §3
Rattus norvegicus [27] = organism: Rattus norvegicus; test: Selectivity ratio of Ki for adenosine A1 receptor in rat brain cortical membrane to Ki for adenosine A2A receptor in rat brain striatal membrane; assay type: cell membranes
In short: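 Ki ratios from radioligand competition binding. Rat A1 used brain cortical membranes and rat A2A used brain striatal membranes. Human A1 and A2A used membranes of CHO cells expressing the receptors. A1 radioligand [³H]CCPA; A2A radioligand [³H]MSX-2. Potent compounds were tested at 6–7 concentrations spanning 3 orders of magnitude.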

Adenosine receptor A2a = Adenosine receptor A2a (Rattus norvegicus, UniProt P30543); test: Displacement of [3H]MSX-2 from adenosine A2A receptor in rat brain striatal membrane; assay type: cell membranes
Sequence of Adenosine receptor A2a (P30543 whole entry): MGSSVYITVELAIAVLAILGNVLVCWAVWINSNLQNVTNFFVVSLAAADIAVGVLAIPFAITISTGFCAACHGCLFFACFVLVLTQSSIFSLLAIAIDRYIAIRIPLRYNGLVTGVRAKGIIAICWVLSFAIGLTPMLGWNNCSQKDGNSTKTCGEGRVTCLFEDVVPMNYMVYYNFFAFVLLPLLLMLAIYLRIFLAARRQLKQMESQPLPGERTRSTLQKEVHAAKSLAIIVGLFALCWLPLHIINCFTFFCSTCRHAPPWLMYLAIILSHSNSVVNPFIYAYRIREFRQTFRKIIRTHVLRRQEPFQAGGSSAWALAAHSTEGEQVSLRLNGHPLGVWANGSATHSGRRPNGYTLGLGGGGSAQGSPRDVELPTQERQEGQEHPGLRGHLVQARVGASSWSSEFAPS

Adenosine receptor A1 = target: T1, Adenosine receptor A1 (Rattus norvegicus, UniProt P25099); test: Displacement of [3H]CCPA from adenosine A1 receptor in rat brain cortical membrane; assay type: cell membranes
T1 sequence (P25099 whole entry): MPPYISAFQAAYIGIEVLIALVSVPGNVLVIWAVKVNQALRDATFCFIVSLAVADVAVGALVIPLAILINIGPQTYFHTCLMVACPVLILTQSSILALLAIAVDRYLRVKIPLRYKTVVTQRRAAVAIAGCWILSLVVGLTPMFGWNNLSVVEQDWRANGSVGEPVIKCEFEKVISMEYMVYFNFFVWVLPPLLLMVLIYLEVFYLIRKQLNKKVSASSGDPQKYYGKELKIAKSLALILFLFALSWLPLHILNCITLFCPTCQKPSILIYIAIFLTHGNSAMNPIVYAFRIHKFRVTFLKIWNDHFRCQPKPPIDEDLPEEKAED

Rattus norvegicus [28] = test: Anticonvulsant activity in Sprague-Dawley albino rat assessed as protection against subcutaneous pentylenetetrazole-induced seizures at 50 mg/kg, po after 0.5 hrs; assay type: functional, organism-based; parameters: dose 50 mg/kg; in short: as §2
Rattus norvegicus [29] = test: Anticonvulsant activity in Sprague-Dawley albino rat assessed as protection against subcutaneous pentylenetetrazole-induced seizures at 50 mg/kg, po after 1 hr; assay type: functional, organism-based; parameters: dose 50 mg/kg; in short: as §2
Rattus norvegicus [30] = test: Anticonvulsant activity in Sprague-Dawley albino rat assessed as protection against subcutaneous pentylenetetrazole-induced seizures at 50 mg/kg, po after 4 hrs; assay type: functional, organism-based; parameters: dose 50 mg/kg; in short: as §2
Rattus norvegicus [31] = test: Anticonvulsant activity in po dosed Sprague-Dawley albino rat assessed as protection against subcutaneous pentylenetetrazole-induced seizures after 0.25 hrs; assay type: functional
Mus musculus [32] = test: Anticonvulsant activity in F1 albino mouse assessed as protection against subcutaneous pentylenetetrazole-induced seizures at 300 mg/kg, ip after 0.25 hrs; assay type: functional, organism-based; parameters: dose 300 mg/kg; in short: as §1
Mus musculus [33] = test: Anticonvulsant activity in F1 albino mouse assessed as protection against subcutaneous pentylenetetrazole-induced seizures at 100 mg/kg, ip after 0.5 hrs; assay type: functional, organism-based; parameters: dose 100 mg/kg; in short: as §1
Mus musculus [34] = test: Anticonvulsant activity in F1 albino mouse assessed as protection against subcutaneous pentylenetetrazole-induced seizures at 300 mg/kg, ip after 1 hr; assay type: functional, organism-based; parameters: dose 300 mg/kg; in short: as §1
Rattus norvegicus [35] = test: Toxicity in Sprague-Dawley albino rat assessed as mortality following continuous seizures at >100 mg/kg, po; assay type: organism-based; conditions: in vivo
Rattus norvegicus [36] = test: Anticonvulsant activity in po dosed Sprague-Dawley albino rat assessed as protection against maximal electroshock-induced seizures; assay type: functional
Rattus norvegicus [37] = test: Anticonvulsant activity in po dosed Sprague-Dawley albino rat assessed as protection against subcutaneous pentylenetetrazole-induced seizures; assay type: functional

Row | SMILES | Activity (Mus musculus [1]) | Activity (Mus musculus [2]) | Activity (Mus musculus [3]) | Activity (Mus musculus [4]) | Activity (Mus musculus [8]) | Activity (Mus musculus [9]) | Activity (Mus musculus [10]) | Activity (Mus musculus [11]) | Activity (Mus musculus [12]) | Activity (Rattus norvegicus [13]) | Activity (Rattus norvegicus [14]) | Activity (Rattus norvegicus [15]) | Activity (Rattus norvegicus [16]) | Activity (Rattus norvegicus [17]) | Activity (Rattus norvegicus [19]) | Activity (Rattus norvegicus [20]) | Activity (Rattus norvegicus [21]) | Activity (Rattus norvegicus [22]) | Ratio Ki (Rattus norvegicus [27]) | Ki (Adenosine receptor A2a) | other results
1 | CC1CCC(N2CCCCn3c2nc2c3c(=O)n(C)c(=O)n2C)CC1 (mixture of isomers) | inactive | inactive | inactive | inactive | inactive | Non-toxic | Non-toxic | Non-toxic | Non-toxic | inactive | inactive | inactive | inactive | inactive | Non-toxic | Non-toxic | Non-toxic | Non-toxic | 4 | 830 nM | Activity (Mus musculus [5]): Active; Activity (Mus musculus [6]): Active; Activity (Mus musculus [7]): Active; Activity (Rattus norvegicus [18]): inactive; Activity (Rattus norvegicus [23]): Toxic; Activity (Rattus norvegicus [24]): Toxic; Activity (Rattus norvegicus [25]): Toxic; Activity (Rattus norvegicus [26]): Toxic; Ki (Adenosine receptor A1): 3440 nM
2 | Cn1c(=O)c2c(nc3n2CCCN3CC2CCCCC2)n(C)c1=O | inactive | inactive | inactive | inactive | inactive | Non-toxic | Non-toxic | Non-toxic | Non-toxic | inactive | inactive | inactive | inactive | Active | Non-toxic | Non-toxic | Non-toxic | Non-toxic | 4 | 610 nM | Activity (Mus musculus [5]): Active; Activity (Mus musculus [6]): Active; Activity (Mus musculus [7]): inactive; Activity (Rattus norvegicus [28]): Active; Activity (Rattus norvegicus [29]): Active; Activity (Rattus norvegicus [18]): inactive; Activity (Rattus norvegicus [30]): Active; ED50 (Rattus norvegicus [31]): > 200 mg/kg; Ki (Adenosine receptor A1): 2490 nM
3 | Cn1c(=O)c2c(nc3n2CCCCN3CC2CCCCC2)n(C)c1=O | inactive | Active | inactive | inactive | inactive | Non-toxic | Non-toxic | Non-toxic | Non-toxic | inactive | inactive | inactive | inactive | inactive | Non-toxic | Non-toxic | Non-toxic | Non-toxic | 1 | 3500 nM | Activity (Mus musculus [32]): inactive; Activity (Mus musculus [33]): Active; Activity (Mus musculus [34]): inactive; Activity (Rattus norvegicus [28]): Active; Activity (Rattus norvegicus [29]): inactive; Activity (Rattus norvegicus [30]): inactive; Activity (Rattus norvegicus [35]): Toxic; ED50 (Rattus norvegicus [36]): > 250 mg/kg; ED50 (Rattus norvegicus [37]): > 100 mg/kg; Ki (Adenosine receptor A1): 5180 nM
